Experimental data reported in article PMC4094229 (European journal of medicinal chemistry, 2013).

Experiments:
MCF-10A cells = test: MTT cell viability assay, normal breast MCF-10A; type: cell-based, human
MCF-7 cells [1] = test: Cell cycle distribution; type: cell-based, human; conditions: 24 h
MDA-MB-231 cells = test: Cell cycle distribution; type: cell-based, human; conditions: 24 h
[2] = test system: human breast cancer cell lines (MCF-7 and MDA-MB-231); test: MTT assay, activity against cancer cells; type: cell-based; conditions: 72 h, up to 50 μM
Summary of the method: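 ATCC cells were used. MCF-7 was grown in DMEM with 10% FBS, insulin, pyruvate and NEAA; MDA-MB-231 in DMEM with 10% FBS, NEAA and L-glutamine. Cells were seeded at 3×10³/well and exposed 72 h to 0, 1, 5, 10, 25, 50 μM, with a DMSO vehicle. MTT (5 mg/mL stock) was added for 2–4 h at 37°C; formazan was dissolved in DMSO and read at A570. Viability = mean OD treated/DMSO control; IC50 from three separate experiments.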

MCF-7 cells [3] = test: MTT cell viability assay, MCF-7; type: cell-based; conditions: Homo sapiens, MCF7, 72 h, read-out: IC50 MCF-7, MTT, 72 h, 1-50 μM

C=C1C(=O)O[C@H]2C[C@H](C)[C@@]34C[C@@]5(C(=O)O[C@H]6C[C@@H](C)[C@@H]7[C@@H](OC(C)=O)C[C@H](O)[C@@]7(C)C[C@@H]65)[C@@H](C(C)=C3C[C@H]12)[C@@H]4O [Compound 1, Lineariifolianoid E]
toxicity to MCF-10A cells (MCF-10A cells; normal breast cell line): low toxicity | effect on cell cycle progression (MCF-7 cells [1]; MCF-7, 0, 1, 2.5 μM): dose-dependent cell cycle arrest in the G2/M phase | cell cycle arrest at 2.5 μM (MCF-7 cells [1]; MCF-7, 2.5 μM): a majority of the MCF-7 cells were arrested in the G2/M phase | effect on cell cycle progression (MDA-MB-231 cells; MDA-MB-231, 0, 1, 2.5 μM): dose-dependent cell cycle arrest in both S and G2/M phase | cell cycle arrest at 2.5 μM (MDA-MB-231 cells; MDA-MB-231, 2.5 μM): significant increase in the number of cells in both S and G2/M phases

C=C1C(=O)O[C@H]2C[C@H](C)[C@H]3[C@@H](O)C[C@@](C)(O)[C@@]34O[C@H]4[C@H]12 [Compound 6, 5α,6α-epoxy-2α,4α-dihydroxy-1β-guai-11(13)-en-12,8α-olide]
activity against cancer cells [2]: did not show visible activity

C=C1C(=O)O[C@@H]2CC(C)=C3[C@@H](OC(C)=O)C[C@@](C)(O)[C@@H]3[C@@H](O)[C@H]12 [Compound 7, 6α-hydroxyinuchinenolide B]
activity against cancer cells [2]: did not show visible activity

CC(=O)O[C@H]1C=C(CCO)[C@@H](C)C[C@H]2OC(=O)[C@@H](C)[C@@H]12 [Compound 9, 6β-acetoxysundiversifolide]
activity against cancer cells [2]: did not exhibit any noticeable activity

C=C1C(=O)O[C@@H]2CC(C)=C3[C@@H](C[C@H]12)[C@](C)(O)C[C@@H]3O [Compound 10, deacetylinuchinenolide B]
activity against cancer cells [2]: did not show visible activity

C[C@@H]1C2=C[C@H]3[C@@H](C[C@@]2(C)CC[C@@H]1O)OC(=O)[C@@H]3C [Compound 15, 3β-hydroxy-11α,13-dihydroalantolactone]
activity against cancer cells [2]: did not exhibit any noticeable activity

COc1cccc2c1C(=O)c1c(O)c3c(c(O)c1C2=O)C[C@@](O)(C(=O)CO)C[C@@H]3O[C@H]1C[C@H](N)[C@H](O)[C@H](C)O1 [Doxorubicin]
IC50 (MCF-7 cells [3]): 700 ± 60 nM

CC(=O)O[C@H]1C(=O)[C@@]2(C)[C@H]([C@H](OC(=O)c3ccccc3)[C@]3(O)C[C@H](OC(=O)[C@H](O)[C@@H](NC(=O)c4ccccc4)c4ccccc4)C(C)=C1C3(C)C)[C@]1(OC(C)=O)CO[C@@H]1C[C@@H]2O [Paclitaxel, reference compound]
IC50 (MCF-10A cells; Homo sapiens, MCF-10A, 72 h, read-out: IC50 MCF-10A): 427 ± 55.4 nM
